What is called GI50 is the concentration at which growth is held to half of that of the control. As usually defined, the TGI is the concentration at which net growth stops. By IC50 is commonly meant the concentration that gives 50% inhibition.

This note sets out measurements from ChEMBL document CHEMBL5500359, “Identification of a new bisindolinone arresting IGROV1 cells proliferation” (Eur J Med Chem, 2024).

Data set [1] deals with IGROV-1. Description: Induction of cell cycle arrest in human IGROV-1 cells assessed as decrease in cell accumulation at S phase at 5 uM incubated for 24 hrs by PI staining based flow cytometry relative to control. The format is functional. Further details: scale not given: the % may be the effect or the level left. In short, it runs like this:
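IGROV1 plated 2×10^4 cells/cm², after 24 h given 5 μM for 24 h; cells detached, PBS-washed, stained 30 min at room temperature in dark with 50 μg/mL propidium iodide, 10 μg/mL RNase, 0.01% Igepal, 0.1% sodium citrate; DNA content by flow cytometry, phase percentages versus untreated.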
In general terms: In flow cytometry, cells or beads pass a laser one at a time.

In data set [2] the test system is HDFa (Homo sapiens). Description: Antiproliferative activity against human HDFa cells assessed as doubling time at 5 uM measured after 48 hrs (reference value: 35 hrs).
The subject of data set [3] is IGROV-1. Description: Downregulation of ITAG5 mRNA level in human IGROV-1 cells at 5 uM incubated for 6 hrs by RT-PCR analysis. It counts as functional, cell-based. In short, it runs like this: (§1)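 IGROV1 given 5 μM versus vehicle; RNA extracted by spin column, reverse transcribed, CCND1, CDKN1A and ITAG5 transcripts quantified by qRT-PCR as fold change versus vehicle; at least triplicate, Student's t-test, p<0.05.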

Data set [4] concerns IGROV-1. Description: Effect on p21 level in human IGROV-1 cells at 5 uM incubated for 6 hrs by Western blot analysis. It counts as functional, cell-based. Background: A western blot detects proteins with antibodies after separation by electrophoresis.
Data set [5] can be described thus: Upregulation of histone H4 acetylation in human IGROV-1 cells incubated for 6 hrs by Western blot analysis relative to control. It counts as functional. In short, it runs like this:
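IGROV1 seeded 1.5×10^4 cells/cm², after 48 h exposed 6 h to 5 μM final; histones acid-extracted (0.4 N H2SO4) from nuclei isolated with 10 mM butyrate washes, acetone-precipitated, 15% SDS-PAGE, blotted with anti-acetyl-lysine; densitometry normalized to histone H1, percent of vehicle, mean ± SD of three experiments.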

Data set [6] relates to Renal cancer cell line. In words: Cell growth inhibition of human Renal cancer cells incubated for 48 hrs by SRB assay. The format is functional. In short, it runs like this:
(§2)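 NCI-60 five-concentration screen: lines seeded 5×10^3–4×10^4 cells/well depending on line; compound diluted in fresh medium at scalar concentrations 0–100 or 0–1000 μM; 48 h exposure, in situ fixation, sulforhodamine B protein staining, optical density read; GI50, TGI and LC50 per NCI procedures; panel mean = mean graph midpoint.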
A general note: In SRB staining, fixed cells bind dye roughly in proportion to their protein.

In data set [7] the test system is Prostatic carcinoma cell. Description: Cell growth inhibition of human Prostate carcinoma cells incubated for 48 hrs by SRB assay. The format is functional. The procedure, abridged: as §2
Data set [8] has as its system IGROV-1. In words: Induction of DNA damage in human IGROV-1 cells assessed as increase in gamma-H2AX phosphorylation at 5 uM pretreated for 24 hrs followed by UV exposure for 6 hrs by Western blot analysis. The note with it: time 30.0 hrs. The format is functional, cell-based. In short, it runs like this: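 IGROV1 pretreated 24 h with 5 μM, then UV-irradiated with a 7.5 W lamp for 3 min; UV alone as positive control. Cyclin D1 and RAD51 by RIPA-lysate Western blot normalized to α-tubulin; γH2AX by acid-extracted histone blot normalized to H1; percent of vehicle, mean ± SD, three experiments.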

Data set [9] deals with IGROV-1. Description: Downregulation of CCND1 level in human IGROV-1 cells at 5 uM incubated for 6 hrs by Western blot analysis. It counts as functional, cell-based. In short, it runs like this:
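IGROV1 exposed to 5 μM; RIPA lysates at 4 °C, protein quantified, SDS-PAGE (12.5% or 7.5%), nitrocellulose blot probed overnight at 4 °C for cyclin D1 or α5 integrin subunit; densitometry normalized to α-tubulin, percent of vehicle, mean ± SD of three experiments.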

The subject of data set [10] is Panel NCI-60 (60 carcinoma cell lines). Description: Cytostatic activity against human Panel NCI-60 (60 carcinoma cell lines) incubated for 48 hrs by SRB assay. It counts as functional. The procedure, abridged:
as §2

Data set [11] deals with Breast cancer cell line. Description: Cytotoxicity against human Breast cancer cells incubated for 48 hrs by SRB assay. It counts as functional. In short, it runs like this:
as §2

A short description of data set [12]: Cytostatic activity against human Leukemia cancer cells incubated for 48 hrs by SRB assay. It counts as functional, Leukemia cell. The procedure, abridged:
as §2

Data set [13] deals with Breast cancer cell line. In words: Cytostatic activity against human Breast cancer cells incubated for 48 hrs by SRB assay. The format is functional. The procedure, abridged: as §2
The nature of data set [14]: Selectivity index, ratio of IC50 for human HDFa cells to IC50 for human IGROV-1 cells. It counts as functional. In short, it runs like this:
(§3)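 IGROV1 and HDFa in RPMI 1640 + 10% FCS, 2 mM glutamine, 37 °C, 5% CO2; seeded 1.5×10^4/well, after 24 h exposed 24 h to 0.010–500 μM (DMSO ≤0.1%). MTT 0.2 mg/mL in PBS 2 h at 37 °C, absorbance 570 nm; IC50 from dose-response, three independent experiments each in triplicate; SI = HDFa IC50/IGROV1 IC50.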

Data set [15] can be described thus: Cytotoxicity against human HDFa cells assessed as reduction in cell viability incubated for 24 hrs by MTT assay. The format is toxicity, cell-based. The procedure, abridged: as §3
Data set [16] has as its system Renal cancer cell line. In words: Cytostatic activity against human Renal cancer cells incubated for 48 hrs by SRB assay. The format is functional. The procedure, abridged:
as §2

In data set [17] the test system is Ovarian cancer cell line. In words: Cytotoxicity against human Ovarian cancer cells incubated for 48 hrs by SRB assay. It counts as functional. The procedure, abridged:
as §2

Data set [18] has as its system IGROV-1. Description: Antiproliferative activity against human IGROV-1 cells assessed as doubling time at 5 uM incubated for 24 to 48 hrs (reference value: 23.9 +/- 2.4 hrs). The format is functional. Conditions: time 24-48 hrs. In short, it runs like this: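 Quantitative phase imaging on IGROV1 seeded 4×10^3/well, 24 h later given 5 μM (six replicates; DMSO ≤0.1% final). Images hourly for 2 days at 37 °C, 5% CO2. Cell count and confluence normalized to experiment start; doubling time derived from growth.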

The test system of data set [19] is Colon carcinoma cell. Description: Cytostatic activity against human Colon carcinoma cells incubated for 48 hrs by SRB assay. The format is functional. In short, it runs like this: as §2
For data set [20], the system named is IGROV-1. Description: Effect on p21 mRNA level in human IGROV-1 cells at 5 uM incubated for 6 hrs by RT-PCR analysis. It counts as functional, cell-based. The procedure, abridged:
as §1

Data set [21] has as its system CNS carcinoma cell. In words: Cell growth inhibition of human CNS carcinoma cells incubated for 48 hrs by SRB assay. It counts as functional. In short, it runs like this:
as §2

Active and inactive are the calls of the source. The rule behind the calls is not given here.

Consider `CC(C)(C)c1cc(/C=C2/C(=O)Nc3cc(Cl)ccc32)c(O)c(/C=C2/C(=O)Nc3cc(Cl)ccc32)c1`, for which the Activity in data set [1] stood at 21.2%; in [5] it was 68.5%. Besides, the Time came out at 56 h in data set [2] and 113.3 h in [18]. Besides, the outcome in [3], in data set [8] and in data set [9] was Active. The result in data set [4] and in data set [20] was inactive. For the same molecule, the values for the GI50 in [6] and in [21] were 2690 nM and 2750 nM, respectively. Further, the GI in [7] came out at 3.63 µM; in data set [10] it was 12.02 µM; in data set [11], 48.98 µM; in data set [12] it was 18.62 µM; in [16], 11.22 µM; in data set [17], 30.9 µM. The TGI in data set [13] and in data set [19] was 13.2 µM each time. Further, the Ratio IC50 in data set [14] was determined as 3.64. For the same molecule, in data set [15], the concentration for half-maximal inhibition (IC50) at 24 h came out at 21.9 µM.
